Reference: ChEMBL document CHEMBL4480367 (Medchemcomm, 2019)
Calls of active or inactive are those of the source. The calls are words filed in the database; no cut-off is given here.

Key:
Matrix protein 2 = Matrix protein 2 (UniProt P0DOF8); assay: Inhibition of wild type Influenza A virus (A/chicken/Hubei/327/2004(H5N1)) M2 expressed in yeast cells after 46 to 48 hrs; type: cell-based
Outline: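 Yeast growth-restoration assay. Yeast carried the M2 coding sequence under the GAL1 promoter, grown in glucose SC medium (pH 6.5) lacking leucine, then washed and resuspended to A600 0.01 in 2% galactose SC medium. Compounds were added at graded concentrations; plates were incubated at 30 °C for 46–48 h and A600 was read. Hits were retested in triplicate for EC50.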

Saccharomyces cerevisiae = assay: Toxicity against yeast assessed as reduction in cell viability; type: organism-based
Outline: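 Control yeast strain carrying empty plasmid, induced in 2% galactose SC medium (pH 6.5) lacking leucine, with compounds at graded concentrations for 46–48 h at 30 °C. A600 was read. Toxicity value is the concentration inhibiting proliferation by 50%.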

[1] = Cytotoxicity against MDCK cells assessed as reduction in cell viability after 24 hrs by MTT assay; type: cell-based, Canis lupus familiaris; settings: dog
Outline: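 MDCK cells were seeded at 2 × 10^4 per well and treated next day with graded concentrations in DMEM for 24 h. MTT (5 mg mL−1 solution) was added for 4 h at 37 °C, cells were lysed for 3 h, and A575 was read. CC50 is the concentration inhibiting cell growth by 50% versus control cultures.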

Influenza A virus [2] = assay: (§1) Antiviral activity against amantadine-sensitive Influenza A virus (A/chicken/Hubei/327/2004(H5N1)) infected in MDCK cells assessed as reduction in early stage viral replication by measuring viral titer at 1.9 uM measured after 12 hrs by crystal violet staining-based plaque reduction assay during time-of-addition assay; type: functional, organism-based
Influenza A virus [3] = assay: as §1, with “4” for “1.9”; type: functional, organism-based
Influenza A virus [4] = assay: as §1, with “1.7” for “1.9”; type: functional, organism-based
Influenza A virus [5] = assay: Antiviral activity against Influenza A virus H5N1; type: functional, organism-based
Influenza A virus [6] = assay: Antiviral activity against Influenza A virus (H1N1); type: functional, organism-based

Chain of Matrix protein 2 (P0DOF8 whole entry): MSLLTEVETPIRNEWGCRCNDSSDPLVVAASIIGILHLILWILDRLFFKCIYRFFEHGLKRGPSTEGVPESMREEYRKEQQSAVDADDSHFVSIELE

SMILES	EC50 (Matrix protein 2)	Activity (Saccharomyces cerevisiae) [µM]	CC50 at 24 h [1] [µM]	further results
N#Cc1ccc(S(=O)(=O)NCc2cc3ccccc3s2)cc1	Not Active	> 204		
O=S(=O)(NCc1cc2ccccc2s1)c1ccc(Br)cc1	Not Active	> 176.2	> 174	
Cc1cc(CNS(=O)(=O)c2ccc(Br)cc2)c(C)s1		133.2	56.4	Activity (Influenza A virus [2]): Active
O=[N+]([O-])c1ccc(S(=O)(=O)NCc2ccc(Cl)s2)cc1	Not Active	> 201.3	128	
Cc1cc(CNS(=O)(=O)c2ccc(C#N)cc2)c(C)s1		> 218.7	> 218	
O=[N+]([O-])c1ccc(S(=O)(=O)NCc2cccs2)cc1		157.5	133	
O=[N+]([O-])c1ccc(S(=O)(=O)NCc2ccoc2)cc1		> 237.4	> 236	
NC(=O)c1nc(F)cnc1O				Activity (Influenza A virus [3]): Active
Cc1ccc(S(=O)(=O)NCc2csc3ccccc23)cc1		> 211.08	> 210	
Cc1cc(CNS(=O)(=O)c2ccc(F)cc2)c(C)o1		> 236.5	138	
Cc1cc(CNS(=O)(=O)c2ccc(Cl)cc2)c(C)o1		123.43	55.7	
Cc1cc(CNS(=O)(=O)c2ccc(F)cc2)c(C)s1	Not Active	120.2		
O=S(=O)(NCc1cc2ccccc2s1)c1cccc(F)c1	Not Active	> 180.5		
Cc1cc(CNS(=O)(=O)c2ccc(Br)cc2)c(C)o1		72.6	29.6	
CCOC(=O)C1=C[C@@H](OC(CC)CC)[C@H](NC(C)=O)[C@@H](N)C1.O=P(O)(O)O [OSELTAMIVIR PHOSPHATE]	Not Active	> 214.5	> 163	
O=S(=O)(NCc1cc2ccccc2s1)c1ccccc1F	Not Active	> 180.5		
O=S(=O)(NCc1csc2ccccc12)c1ccc(Cl)cc1		121.4	69.6	
Cc1cc(CNS(=O)(=O)c2ccc(C#N)cc2)c(C)o1		168.8	105	
O=S(=O)(NCc1cc2ccccc2s1)c1ccc(Cl)cc1	Not Active	> 198.3		

SMILES	EC50 (Matrix protein 2)	Activity (Saccharomyces cerevisiae) [µM]	CC50 at 24 h [1] [µM]	further results
O=S(=O)(NCc1cc2ccccc2s1)c1ccc(F)cc1	Not Active	> 208.5		
Cc1cc(CNS(=O)(=O)c2ccc([N+](=O)[O-])cc2)c(C)o1		> 215.9	> 152	
O=S(=O)(NCc1csc2ccccc12)c1ccc(C(F)(F)F)cc1	Not Active	> 180.4	94.8	
O=S(=O)(NCc1csc2ccccc12)c1ccccc1F	Not Active	59.1		
O=S(=O)(NCc1csc2ccccc12)c1cccc(F)c1	Not Active	> 208.5		
NC12CC3CC(CC(C3)C1)C2 [AMANTADINE]		> 443	> 100	Activity (Influenza A virus [4]): Active
Cc1cc(CNS(=O)(=O)c2ccc([N+](=O)[O-])cc2)c(C)s1		> 205.3	> 204	
Cc1cc(CNS(=O)(=O)c2ccc(Cl)cc2)c(C)s1		114.1	52.9	
Cc1cc(C(=O)NCCSCc2ccc([N+](=O)[O-])cc2)c(C)o1				EC50 (Influenza A virus [5]): 1.25 µM
N#Cc1ccc(S(=O)(=O)NCc2csc3ccccc23)cc1		> 204	122	
O=S(=O)(NCc1csc2ccccc12)c1ccc(F)cc1		133.8	98.6	
CC(=O)c1ccc(S(=O)(=O)NCc2csc3ccccc23)cc1		> 194	> 193	
O=[N+]([O-])c1ccc(S(=O)(=O)NCc2csc3ccccc23)cc1		> 192.3	> 191	
O=[N+]([O-])c1ccc(S(=O)(=O)NCc2ccsc2)cc1		> 224.6	139	
O=S(=O)(NCc1cc2ccccc2s1)c1ccc(C(F)(F)F)cc1	Not Active	> 180.4	> 180	
O=[N+]([O-])c1ccc(S(=O)(=O)NCc2cc3ccccc3s2)cc1	Not Active	> 192.3	> 191	
Cc1ccc(S(=O)(=O)NCc2cc3ccccc3s2)cc1	Not Active	> 211.08	> 210	
CC1CC2=C(NC(=O)NC2c2ccc(O)c(Br)c2)c2ccccc21 (stereo not drawn)				EC50 (Influenza A virus [6]): 0.032 µM; EC50 (Influenza A virus [5]): 0.032 µM
O=S(=O)(NCc1csc2ccccc12)c1ccc(Br)cc1		134.1	87.1	
